Laboratory results: ChEMBL document CHEMBL1124399, “Synthesis and structure-activity studies of some disubstituted phenylisoxazoles against human picornavirus” (J Med Chem, 1989)
Values after ≈ are worked out from the molar mass of the structure shown. Values joined by “and” are separate entries in the source; they are usually repeats but may differ in a detail not shown here. Identical values can stand only once.

Columns and labels:
Type in all cases: functional
Enterovirus [1] = experiment: Minimum inhibitory concentration against rhinovirus serotype 67; settings: Enterovirus; read-out: MIC
Procedure, shortened: (§1)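 Rhinovirus minimum inhibitory concentration (MIC) determined in a plaque reduction assay in cell culture, testing each serotype separately.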

Enterovirus [2] = experiment: Minimum inhibitory concentration against rhinovirus serotype 41; procedure, shortened: as §1
Enterovirus [3] = experiment: Minimum inhibitory concentration against rhinovirus serotype 1A; procedure, shortened: as §1
Enterovirus [4] = experiment: Minimum inhibitory concentration against rhinovirus serotype 21.; procedure, shortened: as §1
Enterovirus [5] = experiment: (§2) In vitro anti-rhinovirus activity was measured as maximum testable levels - highest concentration of compound which causes no apparent effect on the cell monolayers
Enterovirus [6] = experiment: as §2; remark: listed apart in the source
Enterovirus [7] = experiment: Minimum inhibitory concentration against rhinovirus serotype 15; procedure, shortened: as §1
Enterovirus [8] = experiment: Concentration required to inhibit 80 percent rhinovirus cell culture
Procedure, shortened: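 MIC80 is the concentration that inhibits 80% of the rhinovirus serotypes tested. It is derived from per-serotype MICs measured by plaque reduction assay.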

Enterovirus [9] = experiment: In vitro anti-rhinovirus activity was measured as mean MIC for five serotypes, HRV-1A, -2, -22, -41, and -50
Procedure, shortened: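 Mean of plaque-reduction-assay MICs across five rhinovirus serotypes (HRV-1A, -2, -22, -41, -50), chosen to represent a range of sensitivity to this compound class.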

Enterovirus [10] = experiment: Minimum inhibitory concentration against rhinovirus serotype 89; procedure, shortened: as §1
Enterovirus [11] = experiment: Minimum inhibitory concentration against rhinovirus serotype 30; procedure, shortened: as §1
Enterovirus [12] = experiment: Minimum inhibitory concentration against rhinovirus serotype 50; procedure, shortened: as §1
Enterovirus [13] = experiment: Minimum inhibitory concentration against rhinovirus serotype 86; procedure, shortened: as §1
Enterovirus [14] = experiment: Minimum inhibitory concentration against rhinovirus serotype 1B.; settings: Enterovirus; read-out: MIC; procedure, shortened: as §1
Enterovirus [15] = experiment: Minimum inhibitory concentration against rhinovirus serotype 1B; procedure, shortened: as §1
Enterovirus [16] = experiment: Minimum inhibitory concentration against rhinovirus serotype 6.; procedure, shortened: as §1

Row | Structure (SMILES) | MIC (Enterovirus [1]) | MIC (Enterovirus [2]) | MIC (Enterovirus [3]) | MIC (Enterovirus [4]; Enterovirus, read-out: MIC) | MIC (Enterovirus [5]) | MIC (Enterovirus [6]; Enterovirus, read-out: MIC) | MIC (Enterovirus [7]; Enterovirus, read-out: MIC) | MIC80 (Enterovirus [8]) | MIC (Enterovirus [9]) | MIC (Enterovirus [10]) | MIC (Enterovirus [11]; Enterovirus, read-out: MIC) | MIC (Enterovirus [12]) | MIC (Enterovirus [13]) | MIC (Enterovirus [4]) | also measured
1 | COc1cc(C2=NCCO2)cc(OC)c1OCCCCCc1cc(C)no1 | 14.7 µM (≈ 5.5 µg/mL) | 12.6 µM (≈ 4.72 µg/mL) | 6.2 µM (≈ 2.32 µg/mL) | 13.4 µM (≈ 5.02 µg/mL) | 7.7 µM (≈ 2.88 µg/mL) | 33.4 µM (≈ 12.5 µg/mL) | 0.6 µM (≈ 0.225 µg/mL) | 13.4 µM (≈ 5.02 µg/mL) | 9.9 µM (≈ 3.71 µg/mL) |  |  |  |  |  | MIC (Enterovirus [6]): 16.7 µM (≈ 6.25 µg/mL)
2 | Cc1cc(CCCCCOc2c(Cl)cc(C3=NCCO3)cc2[N+](=O)[O-])on1 | 0.3 µM (≈ 0.118 µg/mL) | 3 µM (≈ 1.18 µg/mL) | 0.07 µM (≈ 0.0276 µg/mL) |  | 1.4 µM (≈ 0.551 µg/mL) |  | 0.2 µM (≈ 0.0788 µg/mL) | 0.5 µM (≈ 0.197 µg/mL) | 1.35 µM (≈ 0.532 µg/mL) | 0.02 µM (≈ 0.00788 µg/mL) | 0.05 µM (≈ 0.0197 µg/mL) | 0.2 µM (≈ 0.0788 µg/mL) | 0.4 µM (≈ 0.158 µg/mL) |  | 
3 | Cc1cc(CCCCCOc2c(Br)cc(C3=NCCO3)cc2[N+](=O)[O-])on1 |  | 1.6 µM (≈ 0.701 µg/mL) | 0.1 µM (≈ 0.0438 µg/mL) | 0.5 µM (≈ 0.219 µg/mL) | 1.2 µM (≈ 0.526 µg/mL) |  | 0.5 µM (≈ 0.219 µg/mL) | 0.7 µM (≈ 0.307 µg/mL) | 1.16 µM (≈ 0.508 µg/mL) | 0.03 µM (≈ 0.0131 µg/mL) | 0.2 µM (≈ 0.0877 µg/mL) | 0.2 µM (≈ 0.0877 µg/mL) |  | 0.6 µM (≈ 0.263 µg/mL) | MIC (Enterovirus [14]): 0.3 µM (≈ 0.131 µg/mL); MIC (Enterovirus [15]): 0.7 µM (≈ 0.307 µg/mL)
4 | Cc1cc(CCCCCOc2c(C)cc(C3=NCCO3)cc2C)on1 |  | 1.6 µM (≈ 0.548 µg/mL) | 0.02 µM (≈ 0.00685 µg/mL) | 0.7 µM (≈ 0.24 µg/mL) | 0.8 µM (≈ 0.274 µg/mL) |  | 0.4 µM (≈ 0.137 µg/mL) | 1.3 µM (≈ 0.445 µg/mL) | 0.78 µM (≈ 0.267 µg/mL) |  | 0.2 µM (≈ 0.0685 µg/mL) | 0.2 µM (≈ 0.0685 µg/mL) | 0.05 µM (≈ 0.0171 µg/mL) | 0.5 µM (≈ 0.171 µg/mL) | MIC (Enterovirus [16]): 1.2 µM (≈ 0.411 µg/mL); MIC (Enterovirus [16]; Enterovirus, read-out: MIC): 2.4 µM (≈ 0.822 µg/mL)
5 | Cc1cc(CCCCCOc2c(Br)cc(C3=NCCO3)cc2Br)on1 |  | 2.1 µM (≈ 0.992 µg/mL) | 0.1 µM (≈ 0.0472 µg/mL) | 0.3 µM (≈ 0.142 µg/mL) | 0.6 µM (≈ 0.283 µg/mL) |  |  | 1.3 µM (≈ 0.614 µg/mL) | 0.63 µM (≈ 0.297 µg/mL) |  | 0.4 µM (≈ 0.189 µg/mL) |  |  |  | MIC (Enterovirus [11]): 0.2 µM (≈ 0.0944 µg/mL); MIC (Enterovirus [7]): 0.04 µM and 0.1 µM
6 | CCc1cc(C2=NCCO2)cc(C)c1OCCCCCc1cc(C)no1 |  |  |  |  |  | 35 µM (≈ 12.5 µg/mL) |  |  | 5.18 µM (≈ 1.85 µg/mL) |  |  |  |  |  | 
